# Where “and” joins values, the source holds several entries; their conditions need not be identical. Equal values may be shown once.
# System: Fibroblast
# Assay: Multiplex assay against human fibroblast
# Assay type: toxicity, cell-based
# Settings: 12 h, 1 µM, compound concentration 1 uM
# Outline: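 Four dyes were applied at seeding to live cells: Hoechst33342, BioTracker Green Microtubule Cytoskeleton Dye, MitoTracker Red and Annexin V Alexa Fluor 680. Imaging after compound addition used a CQ1 microscope at 37°C and 5% CO2. CellPathfinder machine-learning gating then sorted cells into Hoechst high-intensity objects or normal cells, normal cells into healthy, pyknosed or fragmented nuclei, and pyknosed cells into mitotic or apoptotic, with tubulin, mitochondrial-mass and membrane-permeability phenotypes given as per cents of healthy-nucleus cells.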
SMILES,Population Apoptotic (%),Population Fragmented Nuclei (%),Population Healthy Nuclei (%),Population Hoechst High Intensity Objects (%),Population Membrane Permeable-Phenotype (%),Population Mitochondria Different-Phenotype (%),Population Mitotic Cells (%),Population Normal (%),Population Pyknosed Nuclei (%),Population Tubulin-Different-Phenotype (%)
COc1ccc2c(c1OCc1ccccc1)C[C@@H](C(=O)O)N(C(=O)C(c1ccccc1)c1ccccc1)C2 [OLODANRIGAN],46% and 38%,17% and 21%,63% and 50%,7% and 1%,1% and 9%,2% and 5%,53% and 61%,92% and 98%,19% and 27%,29% and 57%
COc1cc(N2CCN(C)CC2)ccc1Nc1nccc(-c2cn(C)c3cnccc23)n1,11.76% and 10%,12.81% and 10.18%,70.44% and 80.97%,0%,3.5% and 4.92%,9.79% and 6.56%,88.24% and 90%,100%,16.75% and 8.85%,16.78% and 35.52%

# Same assay, conditions: 12 h, 1 µM, compound concentration 1 uM
row,SMILES,Total Cell Count
1,COc1ccc2c(c1OCc1ccccc1)C[C@@H](C(=O)O)N(C(=O)C(c1ccccc1)c1ccccc1)C2 [OLODANRIGAN],157 and 154
2,COc1cc(N2CCN(C)CC2)ccc1Nc1nccc(-c2cn(C)c3cnccc23)n1,203 and 226

# Same assay, conditions: 12 h, 10 µM, compound concentration 10 uM
SMILES,Population Apoptotic (%),Population Fragmented Nuclei (%),Population Healthy Nuclei (%),Population Hoechst High Intensity Objects (%),Population Membrane Permeable-Phenotype (%),Population Mitochondria Different-Phenotype (%),Population Mitotic Cells (%),Population Normal (%),Population Pyknosed Nuclei (%),Population Tubulin-Different-Phenotype (%)
COc1ccc2c(c1OCc1ccccc1)C[C@@H](C(=O)O)N(C(=O)C(c1ccccc1)c1ccccc1)C2 [OLODANRIGAN],31% and 34%,11% and 18%,65% and 54%,0% and 5%,1% and 6%,7%,68% and 65%,99% and 94%,23% and 26%,28% and 46%
COc1cc(N2CCN(C)CC2)ccc1Nc1nccc(-c2cn(C)c3cnccc23)n1,3.08% and 5.97%,–,41.67% and 59.65%,0%,13.85% and 8.82%,35.38% and 54.9%,96.92% and 94.03%,100%,41.67% and 39.18%,55.38% and 85.29%

# Same assay, conditions: 12 h, 10 µM, compound concentration 10 uM
row,SMILES,Total Cell Count
1,COc1ccc2c(c1OCc1ccccc1)C[C@@H](C(=O)O)N(C(=O)C(c1ccccc1)c1ccccc1)C2 [OLODANRIGAN],140 and 162
2,COc1cc(N2CCN(C)CC2)ccc1Nc1nccc(-c2cn(C)c3cnccc23)n1,156 and 171

# Same assay, conditions: 24 h, 1 µM, compound concentration 1 uM
SMILES,Population Apoptotic (%),Population Fragmented Nuclei (%),Population Healthy Nuclei (%),Population Hoechst High Intensity Objects (%),Population Membrane Permeable-Phenotype (%),Population Mitochondria Different-Phenotype (%),Population Mitotic Cells (%),Population Normal (%),Population Pyknosed Nuclei (%),Population Tubulin-Different-Phenotype (%)
COc1ccc2c(c1OCc1ccccc1)C[C@@H](C(=O)O)N(C(=O)C(c1ccccc1)c1ccccc1)C2 [OLODANRIGAN],65% and 38%,18% and 21%,66% and 53%,6% and 2%,0% and 9%,1% and 7%,34% and 61%,93% and 97%,15% and 25%,26% and 46%
COc1cc(N2CCN(C)CC2)ccc1Nc1nccc(-c2cn(C)c3cnccc23)n1,21.74% and 7.69%,12.15% and 10.47%,77.1% and 84.5%,0%,4.85% and 5.05%,10.3% and 3.21%,78.26% and 92.31%,100%,10.75% and 5.04%,13.94% and 38.53%

# Same assay, conditions: 24 h, 1 µM, compound concentration 1 uM
row,SMILES,Total Cell Count
1,COc1ccc2c(c1OCc1ccccc1)C[C@@H](C(=O)O)N(C(=O)C(c1ccccc1)c1ccccc1)C2 [OLODANRIGAN],159 and 146
2,COc1cc(N2CCN(C)CC2)ccc1Nc1nccc(-c2cn(C)c3cnccc23)n1,214 and 258

# Same assay, conditions: 24 h, 10 µM, compound concentration 10 uM
SMILES,Population Apoptotic (%),Population Fragmented Nuclei (%),Population Healthy Nuclei (%),Population Hoechst High Intensity Objects (%),Population Membrane Permeable-Phenotype (%),Population Mitochondria Different-Phenotype (%),Population Mitotic Cells (%),Population Normal (%),Population Pyknosed Nuclei (%),Population Tubulin-Different-Phenotype (%)
COc1ccc2c(c1OCc1ccccc1)C[C@@H](C(=O)O)N(C(=O)C(c1ccccc1)c1ccccc1)C2 [OLODANRIGAN],53% and 58%,10% and 17%,68% and 62%,2% and 3%,1% and 4%,3% and 4%,46% and 41%,97% and 96%,21% and 19%,21% and 50%
COc1cc(N2CCN(C)CC2)ccc1Nc1nccc(-c2cn(C)c3cnccc23)n1,5.77% and 8.77%,–,47.62% and 66.67%,0%,2.86% and 10.48%,41.43% and 41.13%,94.23% and 91.23%,100%,35.37% and 30.65%,70% and 74.19%

# Same assay, conditions: 24 h, 10 µM, compound concentration 10 uM
row,SMILES,Total Cell Count
1,COc1ccc2c(c1OCc1ccccc1)C[C@@H](C(=O)O)N(C(=O)C(c1ccccc1)c1ccccc1)C2 [OLODANRIGAN],136 and 153
2,COc1cc(N2CCN(C)CC2)ccc1Nc1nccc(-c2cn(C)c3cnccc23)n1,147 and 186

# Same assay, conditions: 48 h, 1 µM, compound concentration 1 uM
SMILES,Population Apoptotic (%),Population Fragmented Nuclei (%),Population Healthy Nuclei (%),Population Hoechst High Intensity Objects (%),Population Membrane Permeable-Phenotype (%),Population Mitochondria Different-Phenotype (%),Population Mitotic Cells (%),Population Normal (%),Population Pyknosed Nuclei (%),Population Tubulin-Different-Phenotype (%)
COc1ccc2c(c1OCc1ccccc1)C[C@@H](C(=O)O)N(C(=O)C(c1ccccc1)c1ccccc1)C2 [OLODANRIGAN],42% and 41%,27% and 31%,58% and 52%,3% and 1%,0% and 1%,2% and 4%,57% and 58%,96% and 98%,14% and 15%,20% and 40%
COc1cc(N2CCN(C)CC2)ccc1Nc1nccc(-c2cn(C)c3cnccc23)n1,–,17.86% and 7.25%,77.23% and 87.02%,0%,0% and 1.75%,12.72% and 3.95%,100% and 66.67%,100%,4.91% and 5.73%,12.72% and 38.16%

# Same assay, conditions: 48 h, 1 µM, compound concentration 1 uM
row,SMILES,Total Cell Count
1,COc1ccc2c(c1OCc1ccccc1)C[C@@H](C(=O)O)N(C(=O)C(c1ccccc1)c1ccccc1)C2 [OLODANRIGAN],154 and 156
2,COc1cc(N2CCN(C)CC2)ccc1Nc1nccc(-c2cn(C)c3cnccc23)n1,224 and 262

# Same assay, conditions: 48 h, 10 µM, compound concentration 10 uM
SMILES,Population Apoptotic (%),Population Fragmented Nuclei (%),Population Healthy Nuclei (%),Population Hoechst High Intensity Objects (%),Population Membrane Permeable-Phenotype (%),Population Mitochondria Different-Phenotype (%),Population Mitotic Cells (%),Population Normal (%),Population Pyknosed Nuclei (%),Population Tubulin-Different-Phenotype (%)
COc1ccc2c(c1OCc1ccccc1)C[C@@H](C(=O)O)N(C(=O)C(c1ccccc1)c1ccccc1)C2 [OLODANRIGAN],57% and 61%,15% and 29%,69% and 58%,5% and 7%,1% and 3%,5%,42% and 38%,94% and 92%,15% and 12%,27% and 45%
COc1cc(N2CCN(C)CC2)ccc1Nc1nccc(-c2cn(C)c3cnccc23)n1,–,16.88% and 21.97%,73.75% and 64.57%,0%,5.08% and 2.08%,31.36% and 25%,66.67% and 90%,100%,9.38% and 13.45%,44.92% and 80.56%

# Same assay, conditions: 48 h, 10 µM, compound concentration 10 uM
row,SMILES,Total Cell Count
1,COc1ccc2c(c1OCc1ccccc1)C[C@@H](C(=O)O)N(C(=O)C(c1ccccc1)c1ccccc1)C2 [OLODANRIGAN],146 and 163
2,COc1cc(N2CCN(C)CC2)ccc1Nc1nccc(-c2cn(C)c3cnccc23)n1,160 and 223

# Source: ChEMBL document CHEMBL5724801, “EUbOPEN Chemogenomics Library - Multiplex” (2024)
